Columns and labels:
[1] = molecular target: T1, Serotonin 3 (5-HT3) receptor (Rattus norvegicus, UniProt P35563+Q9JJ16); assay: Concentration required to inhibit the binding of radioligand [3H]GR-65630 to serotonin 5-hydroxytryptamine-3 receptor (5-HT 3 receptor)in rat brain cortical membrane; assay type: tissue-based
T1 sequence (P35563 whole entry): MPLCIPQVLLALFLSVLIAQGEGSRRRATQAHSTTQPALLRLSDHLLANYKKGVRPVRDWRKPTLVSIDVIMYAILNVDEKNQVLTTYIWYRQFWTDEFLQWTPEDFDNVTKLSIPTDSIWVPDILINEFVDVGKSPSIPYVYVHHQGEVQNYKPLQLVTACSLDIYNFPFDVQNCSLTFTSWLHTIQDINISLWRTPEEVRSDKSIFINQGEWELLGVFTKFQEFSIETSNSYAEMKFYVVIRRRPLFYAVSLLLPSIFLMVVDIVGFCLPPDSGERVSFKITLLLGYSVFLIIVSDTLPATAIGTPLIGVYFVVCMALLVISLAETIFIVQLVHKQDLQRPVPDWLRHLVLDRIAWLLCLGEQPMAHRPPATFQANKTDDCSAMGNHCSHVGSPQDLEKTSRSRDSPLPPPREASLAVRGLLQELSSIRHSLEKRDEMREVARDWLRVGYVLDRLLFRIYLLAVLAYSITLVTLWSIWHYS
T1 sequence (Q9JJ16 whole entry): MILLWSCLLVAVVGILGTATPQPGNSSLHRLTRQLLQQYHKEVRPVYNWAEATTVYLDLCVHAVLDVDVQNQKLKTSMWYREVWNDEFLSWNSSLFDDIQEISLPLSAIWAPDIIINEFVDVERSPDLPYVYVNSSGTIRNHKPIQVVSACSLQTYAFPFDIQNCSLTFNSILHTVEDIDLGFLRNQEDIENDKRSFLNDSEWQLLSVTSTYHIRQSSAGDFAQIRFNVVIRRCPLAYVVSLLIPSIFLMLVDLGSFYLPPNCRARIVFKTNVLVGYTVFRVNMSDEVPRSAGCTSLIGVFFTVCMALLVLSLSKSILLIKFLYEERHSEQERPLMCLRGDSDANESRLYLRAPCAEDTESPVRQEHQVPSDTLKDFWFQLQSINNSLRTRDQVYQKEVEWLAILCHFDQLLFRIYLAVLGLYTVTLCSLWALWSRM

D(2) dopamine receptor [2] = molecular target: T2, D(2) dopamine receptor (Rattus norvegicus, UniProt P61169); assay: Inhibition of the binding of radioligand [3H]spiperone to dopamine receptor D2 in rat brain synaptic membrane; assay type: cell membranes
T2 sequence (P61169 whole entry): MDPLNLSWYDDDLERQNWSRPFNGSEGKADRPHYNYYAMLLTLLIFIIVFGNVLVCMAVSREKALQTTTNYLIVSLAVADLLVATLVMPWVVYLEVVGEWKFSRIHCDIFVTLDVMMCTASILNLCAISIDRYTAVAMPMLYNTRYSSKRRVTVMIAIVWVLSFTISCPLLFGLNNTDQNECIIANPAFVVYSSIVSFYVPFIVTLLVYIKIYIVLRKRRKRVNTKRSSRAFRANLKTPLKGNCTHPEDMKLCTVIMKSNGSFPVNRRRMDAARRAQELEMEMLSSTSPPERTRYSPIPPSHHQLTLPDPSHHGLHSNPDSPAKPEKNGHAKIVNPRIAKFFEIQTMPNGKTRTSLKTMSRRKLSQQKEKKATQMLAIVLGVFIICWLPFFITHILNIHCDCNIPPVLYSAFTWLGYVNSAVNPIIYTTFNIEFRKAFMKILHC

[3] = molecular target: T1, Serotonin 3 (5-HT3) receptor; assay: Concentration of compound required to inhibit the binding of radioligand [3H]GR-65630 to 5-hydroxytryptamine 3 receptor in rat brain cortical membrane; assay type: cell membranes
Method in brief: (§1)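 Displacement of [³H]GR65630 from rat cerebral cortex membranes, following an earlier [³H]quipazine binding protocol. IC50, the concentration giving 50% inhibition of specific binding, in nM by probit (linear regression) analysis. Values given as mean with 95% confidence limits.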

[4] = molecular target: T1, Serotonin 3 (5-HT3) receptor; assay: Concentration of compound required to inhibit the binding of radioligand [3H]GR-65630 to serotonin 5-hydroxytryptamine 3 receptor in rat cortical membrane; assay type: cell membranes; method in brief: as §1
[5] = molecular target: T3, 5-hydroxytryptamine receptor 4 (Cavia porcellus, UniProt O70528); assay: Concentration of compound required to inhibit the binding of radioligand [3H]GR-113808 to 5-hydroxytryptamine 4 receptor in guinea pig striatum; assay type: tissue-based
T3 sequence (O70528 whole entry): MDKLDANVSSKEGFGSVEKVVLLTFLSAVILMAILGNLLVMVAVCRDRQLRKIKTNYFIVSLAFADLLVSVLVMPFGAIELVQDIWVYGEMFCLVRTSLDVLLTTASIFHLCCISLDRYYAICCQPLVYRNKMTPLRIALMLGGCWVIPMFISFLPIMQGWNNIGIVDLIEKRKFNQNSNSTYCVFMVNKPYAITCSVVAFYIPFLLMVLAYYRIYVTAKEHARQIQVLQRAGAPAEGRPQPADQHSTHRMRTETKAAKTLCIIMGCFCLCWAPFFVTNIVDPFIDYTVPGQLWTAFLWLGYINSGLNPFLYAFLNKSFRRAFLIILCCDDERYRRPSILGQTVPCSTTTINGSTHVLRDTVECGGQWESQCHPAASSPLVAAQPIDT

D(2) dopamine receptor [6] = molecular target: T2, D(2) dopamine receptor; assay: Concentration of compound required to inhibit the binding of radioligand [3H]-spiperone to Dopamine receptor D2 in rat striatum; assay type: tissue-based
Method in brief: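 Competition binding against [³H]spiperone in rat striatum. IC50, the concentration inhibiting 50% of specific radioligand binding, in nM by probit (linear regression) analysis. Reported as mean with 95% confidence limits.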

Canis familiaris [7] = assay: Percent inhibition of apomorphine (0.3 mg/kg) induced emesis in dogs when 1 mg/kg of compound administered perorally; assay type: functional; details: Canis lupus familiaris, route oral
Method in brief: (§2)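 Male beagle dogs weighing 10–16 kg, in groups of three to six, were pretreated orally with test compound. Apomorphine hydrochloride (0.3 mg/kg) was injected subcutaneously 2 h later to elicit emesis.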

[8] = molecular target: T3, 5-hydroxytryptamine receptor 4; assay: Inhibition of [3H]GR-113808 binding to guinea pig striatum 5-hydroxytryptamine 4 receptor; assay type: tissue-based
[9] = molecular target: T1, Serotonin 3 (5-HT3) receptor; assay: Inhibition of [3H]GR-65630 binding to rat cortical membrane serotonin 5-hydroxytryptamine 3 receptor
D(2) dopamine receptor [10] = molecular target: T2, D(2) dopamine receptor; assay: Affinity towards Dopamine receptor D2 in rat striatum using [3H]spiperone as radioligand; assay type: tissue-based
D(2) dopamine receptor [11] = molecular target: T2, D(2) dopamine receptor; assay: Affinity of compound towards Dopamine receptor D2 in rat striatum using [3H]spiperone as radioligand; assay type: tissue-based
Method in brief: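 Competition binding against [3H]spiperone in rat striatal (brain synaptic) membranes. IC50 is the concentration giving 50% inhibition of specific radioligand binding, in nM, derived by linear regression (Probit analysis). Reported as mean with 95% confidence limits.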

Canis familiaris [12] = assay: Effective dose for inhibition of apomorphine (0.3 mg/kg) induced emesis in dogs when 1 mg/kg of compound administered perorally; assay type: functional, Canis lupus familiaris; details: route oral; method in brief: as §2
D(3) dopamine receptor [13] = molecular target: T4, D(3) dopamine receptor (Rattus norvegicus, UniProt P19020); assay: Concentration of compound required to inhibit the binding of radioligand [3H](R)-7-OH-DPAT to Dopamine receptor D3 in rat striatum.
T4 sequence (P19020 whole entry): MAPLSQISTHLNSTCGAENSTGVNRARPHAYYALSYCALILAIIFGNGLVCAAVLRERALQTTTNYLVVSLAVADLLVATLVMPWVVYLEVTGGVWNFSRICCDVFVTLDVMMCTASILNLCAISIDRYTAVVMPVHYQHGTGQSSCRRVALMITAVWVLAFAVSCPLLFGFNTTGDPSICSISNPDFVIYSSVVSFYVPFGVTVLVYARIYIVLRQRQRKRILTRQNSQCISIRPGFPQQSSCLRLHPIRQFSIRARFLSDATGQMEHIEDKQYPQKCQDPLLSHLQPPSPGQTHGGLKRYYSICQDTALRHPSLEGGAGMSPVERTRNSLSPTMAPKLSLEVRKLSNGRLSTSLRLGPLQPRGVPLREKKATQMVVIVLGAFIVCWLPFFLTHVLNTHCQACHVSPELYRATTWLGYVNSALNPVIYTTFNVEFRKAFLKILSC

[14] = molecular target: T3, 5-hydroxytryptamine receptor 4; assay: Concentration of compound required to inhibit the binding of radioligand [3H]GR-113808 to 5-hydroxytryptamine 4 receptor in guinea-pig striatum; assay type: tissue-based
D(3) dopamine receptor [15] = molecular target: T4, D(3) dopamine receptor; assay: Concentration of compound required to inhibit the binding of radioligand [3H](R)-7-OH-DPAT to Dopamine receptor D3 in rat striatum; assay type: tissue-based
[16] = molecular target: T3, 5-hydroxytryptamine receptor 4; assay: Concentration of compound required to inhibit the binding of radioligand [3H]GR-113808 to serotonin 5-hydroxytryptamine 4 receptor in guinea-pig striatum; assay type: tissue-based
[17] = Canis lupus familiaris, read-out: ED50

Structure (SMILES) | IC50 [1] | IC50 (D(2) dopamine receptor [2]) | inhibition in vivo at 1 mg/kg (Canis familiaris [7]) | Ki [8] | also measured
CCN1CCN(C)CC(NC(=O)c2cc(Cl)cc3c2OCC3)C1 (stereo not drawn) | 29.9 nM | > 1000 nM | – | – | –
CCN1CCN(C)CC(NC(=O)c2cnc(NC)nc2OC)C1 (stereo not drawn) | – | > 1000 nM | – | – | IC50 [3]: 157 nM
COc1cc(N)c(Cl)cc1C(=O)NC1CN(C)CCN(Cc2ccccc2)C1 (stereo not drawn) | – | – | – | – | IC50 [4]: 2.07 nM; IC50 [5]: > 1000 nM; IC50 (D(2) dopamine receptor [6]): > 1000 nM
CCN1CCN(C)CC(NC(=O)c2cc(Cl)cn3ccnc23)C1 (stereo not drawn) | 148 nM | > 1000 nM | – | – | –
CCN1CCN(C)CC(NC(=O)c2cc(Cl)cc3c2OCC(=O)N3C)C1 (stereo not drawn) | 38.7 nM | > 1000 nM | – | – | –
CCN1CCN(C2CC2)CC(NC(=O)c2cc(Br)c(NC)nc2OC)C1 (stereo not drawn) | 0.69 nM | 12.9 nM | 25% | – | –
COc1cc(N)c(Cl)cc1C(=O)NC1CC2CCC(C1)N2Cc1ccccc1 (stereo not drawn) | – | – | – | 233 nM | –
CCN1CCN(CC)CC(NC(=O)c2cc(Cl)c(NC)nc2OC)C1 | 0.65 nM | 27.8 nM | 53% | – | –
CCOc1nc(NC)c(Cl)cc1C(=O)NC1CN(C)CCN(CC)C1 (stereo not drawn) | 0.55 nM | 42.9 nM | 40% | – | –
COc1cc(N)c(Cl)cc1C(=O)NC1CCN(C)CC1 | – | – | – | 832 nM | –
CCN1CCN(C)C[C@@H](NC(=O)c2cc(Cl)c(N)c3c2OCC3)C1 | 3.7 nM | 637 nM | – | – | –
CCN1CCN(C)C[C@@H](NC(=O)c2cc(Cl)c(OC)nc2NC)C1 | > 100 nM | > 1000 nM | – | – | –
COc1cc(N)c(Cl)cc1C(=O)NCCN(C)Cc1ccccc1 | – | – | – | 867 nM | Ki [9]: > 1000 nM; Ki (D(2) dopamine receptor [10]): 24.3 nM
COc1cc(N)c(Cl)cc1C(=O)N[C@@H]1CN2CCC1CC2 | – | – | – | 383 nM | –
CCN1CCN(C)CC(NC(=O)c2cc(Br)c(N(C)C)nc2OC)C1 (stereo not drawn) | – | – | 83% | – | –
COc1cc(N)c(Cl)cc1C(=O)NC[C@@H]1CCN2CCC[C@@H]12 | – | – | – | 21 nM | Ki (D(2) dopamine receptor [11]): > 10000 nM
CCN1CCN(C)CC(NC(=O)c2[nH]nc3ccccc23)C1 (stereo not drawn) | 6.56 nM | > 1000 nM | – | – | –
CCN1CCN(CC)CC(NC(=O)c2cc(Br)c(NC)nc2OC)C1 | 0.59 nM | 20.9 nM | 69% | – | –

Structure (SMILES) | IC50 [1] | IC50 (D(2) dopamine receptor [2]) | inhibition in vivo at 1 mg/kg (Canis familiaris [7]) | Ki [8] | also measured
CCOc1nc(NC)c(Br)cc1C(=O)NC1CN(C)CCN(CC)C1 (stereo not drawn) | 1.48 nM | 86.4 nM | – | – | –
CNc1nc(OC)c(C(=O)NC2CN(C)CCN(C)C2)cc1Cl | 1.3 nM | 137 nM | 20% | – | –
CNc1nc(OC)c(C(=O)NC2CN(C)CCN(C3CC3)C2)cc1Br (stereo not drawn) | 0.76 nM | 47.1 nM | 14% | – | –
CCNc1nc(OC)c(C(=O)NC2CN(C)CCN(CC)C2)cc1Cl (stereo not drawn) | – | – | 42% | – | –
CCN1CCN(C)C[C@@H](NC(=O)c2cc(Cl)c(NC)nc2OC)C1 | – | – | 52% | – | –
CCN1CCN(C)C[C@@H](NC(=O)c2cc(Cl)c(NC)cc2OC)C1 | – | – | 100% | – | IC50 [5]: > 1000 nM; ED50 (Canis familiaris [12]; [17]): 0.13 mg/kg; ED50 (Canis familiaris [12]; dose 1 mg/kg): 0.13 mg/kg; IC50 (D(3) dopamine receptor [13]): 15.1 nM
CCN1CCN(C)C[C@H](NC(=O)c2cc(Br)c(NC)nc2OC)C1 | 1.28 nM | 122 nM | 47% | – | IC50 [14]: > 1000 nM; IC50 (D(3) dopamine receptor [15]): 14.3 nM
CCN1CCN(C)CC(NC(=O)c2cc(Br)c(NC)nc2OC)C1 (stereo not drawn) | 0.97 nM | – | – | – | –
CCN1CCN(C)C[C@@H](NC(=O)c2cc(Br)c(NC)nc2OC)C1 | 1.2 nM | 6.88 nM | 100% | – | IC50 [16]: > 10000 nM; ED50 (Canis familiaris [12]; [17]): 0.12 mg/kg; IC50 (D(3) dopamine receptor [15]): 1.13 nM
COc1cc(N)c(Cl)cc1C(=O)NC1CC2CCC(C1)N2C (stereo in doubt) | – | – | – | 48 nM | –
COc1cc(N)c(Cl)cc1C(=O)NC1CC2CCC(C1)N2C (stereo in doubt; 2) | – | – | – | > 1000 nM | –
COc1cc(N)c(Cl)cc1C(=O)NC1CCN(Cc2ccccc2)CC1 [CLEBOPRIDE] | – | – | – | 104 nM | –
O=c1[nH]c2ccccc2n1CCCN1CCC(n2c(=O)[nH]c3cc(Cl)ccc32)CC1 [DOMPERIDONE] | – | – | – | – | IC50 [5]: > 1000 nM
CCN(CC)CCNC(=O)c1cc(Cl)c(N)cc1OC [METOCLOPRAMIDE] | 228 nM | – | 100% | 546 nM | IC50 [16]: 912 nM; Ki [9]: 210 nM; ED50 (Canis familiaris [12]; [17]): 0.45 mg/kg; IC50 (D(3) dopamine receptor [15]): 61.3 nM
CCOc1cc(N)c(Cl)cc1C(=O)NCC1CN(Cc2ccc(F)cc2)CCO1 (stereo not drawn) [MOSAPRIDE] | – | – | – | 69.9 nM | Ki [9]: 1190 nM; Ki (D(2) dopamine receptor [10]): > 10000 nM
Cc1nccn1CC1CCc2c(c3ccccc3n2C)C1=O (stereo not drawn) [ONDANSETRON] | – | > 1000 nM | – | – | –
COc1cc(N)c(Cl)cc1C(=O)NC1CCN2CCCC1C2 (stereo not drawn) [RENZAPRIDE] | – | – | – | 40.4 nM | Ki [9]: 5.3 nM; Ki (D(2) dopamine receptor [10]): > 10000 nM

From ChEMBL document CHEMBL1136809, “Synthesis and structure-affinity relationships of novel N-(1-ethyl-4-methylhexahydro-1,4-diazepin-6-yl)pyridine-3-carboxamides with potent serotonin 5-HT3 and dopamine D2 receptor antagonistic activity” (J Med Chem, 2003)
